Compound activity deposited in PubChem by several laboratories.
SKN-1 inh = blocks SKN-1 activity in C. elegans | C. elegans VP596 Pgst-4::GFP/RFP ratio, acrylamide-induced, 24 h | 0.49% of 360,000 active | inhibition, % at 21.8 µM;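 active = interference check ratio from 0.5 to 1.5 plus GFP to RFP signal ratio inhibition reaching or exceeding a fixed threshold, cut at about 30% in these data, passing the limit was not always enough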
DAGLB inh = diacylglycerol lipase beta (human) inhibition. inhibition, % at 5.17 µM. HEK293T DAGLB membrane lysate, EnzChek fluorogenic substrate. AID 504411. 0.059% of 340,000 active; in the data active = inhibition above about 34%;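 also: 0% = enzyme with vehicle and 100% = wells lacking enzyme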
Target sequence (Q8NCG7 whole entry, looked up): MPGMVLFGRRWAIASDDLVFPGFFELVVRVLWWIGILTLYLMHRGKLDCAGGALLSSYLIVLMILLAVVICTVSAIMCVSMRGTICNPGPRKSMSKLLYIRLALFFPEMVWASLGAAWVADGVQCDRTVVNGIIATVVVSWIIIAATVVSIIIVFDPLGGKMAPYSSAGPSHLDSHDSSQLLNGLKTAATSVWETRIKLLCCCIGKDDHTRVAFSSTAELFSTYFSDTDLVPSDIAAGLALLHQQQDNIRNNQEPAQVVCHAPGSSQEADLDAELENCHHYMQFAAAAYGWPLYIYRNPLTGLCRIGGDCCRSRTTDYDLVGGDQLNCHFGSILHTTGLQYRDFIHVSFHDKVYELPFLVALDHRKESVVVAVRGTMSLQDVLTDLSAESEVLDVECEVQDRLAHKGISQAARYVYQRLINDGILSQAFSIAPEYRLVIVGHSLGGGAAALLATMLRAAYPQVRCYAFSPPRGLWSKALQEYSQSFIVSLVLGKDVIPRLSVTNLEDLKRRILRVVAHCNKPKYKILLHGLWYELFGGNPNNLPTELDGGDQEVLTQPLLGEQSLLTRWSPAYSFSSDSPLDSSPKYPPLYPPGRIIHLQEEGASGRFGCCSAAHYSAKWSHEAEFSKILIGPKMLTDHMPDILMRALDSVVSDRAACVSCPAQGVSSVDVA
MT1-MMP act inh = inhibitors of human MT1-MMP activation; HT1080 RFP-PRO-GFP cells, GFP/RFP ratio fluorescence, overnight; percent of plate control window, DMSO zero; GFP/RFP ratio change, % at 20 µM; 0.061% of 360,000 active;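 active = GFP/RFP ratio change of at least 30% with cell ATP level not reduced by more than half and red fluorescence within 50% of control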
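system = RFP-PRO-GFP reporter HT1080 cells | dosing = 20 µM single dose, 1% DMSO | timing = overnight cell settling, then overnight compound exposure, 37 °C, 5% CO2 | read-out basis = GFP/RFP fluorescence ratio | controls = DMSO and RFP-L50D-GFP cell wells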
DDE Tn6 FP inh = DD(E)-Tn6 binding inhibition, primary FP screen. P02675. Fibrin DD(E) TRITC-Tn6 fluorescence polarization displacement. inhibition, % at 8.3 µM. 0.21% of 370,000 active;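 active = inhibition above a per-campaign cutoff: mean of compounds within control limits plus 3 SD, cut at about 15% in these data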;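 also: 0% = median of all compound wells on the plate and 100% = blocking peptide control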
DDE Tn7 FP inh = disrupts Tn7 cyclic peptide binding to fibrin D-Dimer-E complex. FP displacement of FITC-Tn7 peptide from fibrin DD(E); 0% = median of compound wells per plate. inhibition, % at 8.3 µM. 0.13% of 370,000 active. P02675;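 active = inhibition above the mean of compounds falling within the control limits plus 3 SD of them, cut at about 14% in these data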;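 also: 0% = plate median of compound wells and 100% = 10 µM Aha-Tn7 peptide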
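Assay system: human fibrin DD(E) protein / Input: 2 µM fibrin DD(E) / Benchmarks: high control of 10 µM Aha-Tn7 peptide / Measured by: fluorescence polarization of the labelled Tn7 tracer / Medium: Tris buffer with calcium and detergent, pH 7.8 / Timing: 10 min compound pre-incubation, 3 h probe incubation at room temperature / Repeats: one replicate per compound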
PolyA inhibitor = blocks polyadenylation in yeast reporter cells. 0.02% of 300,000 active. activity score, % at 12 µM. S. cerevisiae SKY197-pL101 polyadenylation reporter, beta-gal luminescence; efflux-impaired pdr1/pdr3 knockout yeast; score 100 = 6 SD above DMSO;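 active = lowest replicate activity score at least 50, where 100 means six control SD above control mean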;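 also: yeast exposed to compound for 9 h at 30 °C; higher score means more reporter readthrough which indicates perturbed polyadenylation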
Tn6 DDE ctr = counter-screen for inhibitors of Tn6 peptide binding to fibrin DD(E) | inhibition, % at 8.3 µM | shares compounds with DDE Tn6 FP inh | TRITC-Tn6 fluorescence polarization displacement; 0% = median of compound wells, not DMSO | AID 720621 | 2% of 680 active;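 active = inhibition above the mean of test compounds lying between the control limits plus 3 SD of those, cut at about 14% in these data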;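 also: 0% = median of compound wells and 100% = wells with Aha-Tn7 blocking peptide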
DDE Tn6 confirm = DD(E)-Tn6 binding inhibition, FP confirmation; shares compounds with DDE Tn6 FP inh; FP displacement of TRITC-Tn6 peptide from DD(E); 0% = per-plate median of test wells; inhibition, % at 8.3 µM; 10% of 680 active;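 active = inhibition above the mean of compounds lying within the control limits plus 3 SD, cut at about 16% in these data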;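 also: 100% = high control wells holding a competing inhibitor peptide at 10 µM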
* marks the source's active call; other numbers are inactive results; · = not tested or not shown. Only some compounds are listed: those with a hit (about 0.9% of all), similar ones and a draw of the others.

SMILES	SKN-1 inh	DAGLB inh	MT1-MMP act inh	DDE Tn6 FP inh	DDE Tn7 FP inh	PolyA inhibitor	Tn6 DDE ctr	DDE Tn6 confirm
COc1ccc(OC)c(S(=O)(=O)Nc2ccc(C(=O)Nc3cc(C)on3)cc2)c1	·	·	·	-10	1	·	·	·
CC(=O)Nc1ccc(NC2=CC(=O)c3ccccc3C2=O)cc1	11	8	10	2	-7	-1	·	·
N=c1c[n+](N2CCOCC2)[n-]o1	14	1	1	19*	1	-13	-8	-19
O[C@H](COc1ccc(F)cc1)CN1CCC(C(O)(c2ccccc2)c2ccccc2)CC1	·	·	·	1	-2	·	·	·
CCN(Cc1cc(=O)n2cc(Cl)c(C)c(Cl)c2n1)Cc1nc2ccccc2c(=O)[nH]1	3	2	-4	-5	-3	-8	·	·
COc1ccccc1C(=O)Nc1cccc(SC)c1	-13	-4	-4	-4	-1	-2	·	·
COC(=O)[C@]12C=CCN1[C@@H](c1ccc(Cl)cc1)c1c(c3ccccc3n1S(=O)(=O)c1ccc(C)cc1)C2	·	·	·	28*	-7	·	2	3
O=C(Cn1cc2c(n1)CCCCC2)Nc1c(F)cc(F)cc1Br	-10	1	-2	17*	2	4	-1	-5
N#Cc1c(NC(=O)Cn2nc(C(F)(F)F)c3c2CCCC3)sc2c1CCC2	0	-2	-2	2	-5	21	·	·
N#CCCCSc1nnc(Cc2ccc3c(c2)OCO3)o1	20	0	2	18*	-5	-4	4	-5
COC(=O)C1CN(Cc2cn(Cc3ccc(Cl)cc3)nn2)CCS(=O)(=O)N1Cc1ccc(F)cc1 (centres undefined)	·	·	·	-2	6	·	·	·
CC(C)NC(=O)c1onc(CSc2nc3ccccc3[nH]2)c1C(=O)NC(C)C	16	-1	1	15*	-2	-13	4	-1
CCc1nc2ccc(C(=O)NCCOc3ccc(OC)cc3)cn2c1N(CCN(C)C)CC1CC1	4	·	-6	-10	-9	·	·	·
C[C@H]1[C@@H](NC(=O)C2CCCCC2)CC[C@@]23CCCN2C(=O)CCC[C@@H]13	·	·	·	-2	-5	·	·	·
O=C(Nc1nccs1)c1ccc(-c2ccc(F)c(Cl)c2)o1	32	-6	4	27*	4	-4	2	16*
COc1ccc(NC(=O)Cn2c(=O)cnc3ccccc32)cc1S(=O)(=O)N1CCCCC1	-4	-2	7	27*	-3	-15	4	3
Cc1cc2cc(CNS(=O)(=O)c3ccccc3)ccc2n1C	44	14	32	60*	8	1	2	5
COc1ccc(OC)c(S(=O)(=O)N2CCC(c3cn4ccccc4n3)CC2)c1	·	·	·	0	2	·	·	·
O=C(COC(=O)c1ccccc1)NCC1CCCO1 (centres undefined)	8	0	9	7	2	-5	·	·
O=C(COC(=O)CNC(=O)c1ccc(F)cc1)NC1CCCc2ccccc21 (centres undefined)	20	0	0	0	-1	·	·	·
C#CCCN([C@@H](CC(C)C)C(=O)OC)S(=O)(=O)c1ccc(F)cc1Br	·	·	·	-2	-4	·	·	·
O=C(COC(=O)/C=C/c1ccco1)Nc1ncc(C(F)(F)F)cc1Cl	19	-1	-4	16*	1	1	-7	-7
CC(=O)c1cccc(OCc2cc(C(=O)N3C[C@@H](C)O[C@@H](C)C3)no2)c1	20	5	5	20*	3	3	8	3
CSc1ccc(C2C(C#N)=C(N)Oc3c2ccc(=O)c2c(C)oc(C)c32)cc1 (centres undefined)	5	7	-80	-3	-3	-15	·	·
Cc1ccc(CN2C(C(=O)NC3CCCC3)CSCCS2(=O)=O)cc1 (centres undefined)	·	·	·	4	0	·	·	·
SMILES	SKN-1 inh	DAGLB inh	MT1-MMP act inh	DDE Tn6 FP inh	DDE Tn7 FP inh	PolyA inhibitor	Tn6 DDE ctr	DDE Tn6 confirm
COc1ccccc1Oc1ccc(S(=O)(=O)NCc2ccccn2)cc1	24	-2	0	15*	-1	21	4	6
COC(=O)Cc1cc(=O)oc2cc(OC)ccc12	5	-2	5	1	-6	1	·	·
CC(C)(C)n1nc2c(c1NC(=O)COc1ccc(F)cc1)CS(=O)(=O)C2	14	0	3	16*	9	16	-9	-11
Cc1cc(C(=O)Nc2ccc(S(=O)(=O)N3CCCC3)cc2)cs1	7	-2	1	16*	1	·	-5	-11
CC12CCC(C(=O)NCC3CCCO3)(OC1=O)C2(C)C (centres undefined)	-13	-2	3	16*	2	2	4	3
CNc1ccccc1C(C)(C)c1cc(-c2cc(C)cc(C)c2)no1	8	-11	-3	-2	-3	17	·	·
CCOC(=O)CSc1nc2sc3c(c2c(=O)n1-c1ccccc1)CCN(C)C3	0	-2	-6	-3	-5	38	·	·
CCOC(=O)Nc1ccc2c(c1)Cc1cc([N+](=O)[O-])ccc1-2	19	0	1	17*	-9	·	-2	-10
COc1cccc(CN(C)CC(=O)NC(=O)NCc2ccco2)c1	4	-1	4	18*	-5	1	-3	-2
CC(C)(C)c1ccc(S(=O)(=O)N2CCC(C(=O)NCCC3=CCCCC3)CC2)cc1	·	·	·	-2	7	·	·	·
CN(C)c1ccc2nc3c(=O)[nH]c(=O)nc-3n(CC(O)C(O)C(O)CO)c2c1 (centres undefined)	85	-17	-21	73*	0	4	-11	12
c1ccc(Nc2ccccc2Nc2ccccn2)nc1	33	1	0	16*	10	-1	-3	-5
CCN(CC)c1ccc(/C=C/c2cc(-c3ccccc3)c3ccccc3n2)cc1	49	-155	-69	17*	0	-9	-11	-8
Cc1cccc(C)c1NC(=O)Cn1cnc2c(=O)n(C)c(=O)n(C)c21	-6	-1	-1	5	2	3	·	·
CC(Oc1ccc(F)cc1)C(O)CCN(C)C (centres undefined)	-3	-1	-1	24*	0	18	-7	-8
CCN1C(=O)[C@H]2[C@@H](c3ccc(C)cc3)N3C(=O)N(c4ccc(C)cc4)C(=O)[C@@]3(C)[C@H]2C1=O	0	-1	-3	6	-5	-9	·	·
CCC(=O)NCC[C@@H]1CCc2ccc3c(c21)CCO3	·	·	·	8	10	·	·	·
CC(C)[C@@H](CO)N(Cc1cn(Cc2ccccc2)nn1)S(=O)(=O)c1ccccc1Br	·	·	·	-1	-6	·	·	·
